Laboratory results: ChEMBL document CHEMBL1955832, “Facile synthesis, characterization and pharmacological activities of 3,6-disubstituted 1,2,4-triazolo[3,4-b][1,3,4]thiadiazoles and 5,6-dihydro-3,6-disubstituted-1,2,4-triazolo[3,4-b][1,3,4]thiadiazoles” (2012)
Values after ≈ are worked out from the molar mass of the structure shown. Active and inactive are the calls of the source. The rule behind the calls is not given here.

Legend:
Klebsiella pneumoniae [1] = assay: Antibacterial activity against recultured Klebsiella pneumoniae after 16 to 18 hrs by serial dilution method; format: functional
Procedure, shortened: (§1)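 Serial drug dilutions in Mueller-Hinton broth adjusted to pH 5.0 with phosphate buffer, inoculated with standardized bacterial suspension, incubated 16–18 h at 37 °C; MIC taken as lowest concentration without conspicuous growth.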

Mus musculus [2] = assay: Analgesic activity Wistar albino mouse assessed as tail withdrawal latency time at 100 mg/kg, po administered by intragastric tube after 180 mins (reference value: 1.363 +/- 0.1297 sec); format: functional
Escherichia coli [3] = assay: Antibacterial activity against Escherichia coli ATTC 25922 at MIC after 3 to 4 days by disc diffusion method; format: functional
Procedure, shortened: (§2)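 Agar well diffusion: seeded agar plates dried 1 h at 37 °C, wells punched and filled with test compound at MIC level in DMSO; DMSO solvent control. Plates in triplicate, kept at 37 °C for 3–4 days; zone of inhibition read.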

Rattus norvegicus = assay: Antiinflammatory activity rat assessed as reduction of carrageenan-induced paw oedema at 100 mg/kg, po administered 30 mins before carrageenan challenge measured after 60 to 180 mins; format: functional, organism-based; set-up: dose 100 mg/kg
Procedure, shortened: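 Rats randomly assigned, 100 mg/kg orally as suspension in 1% carboxymethyl cellulose, 30 min before carrageenan injected into right hind paw. Paw thickness measured with vernier callipers at 60, 120 and 180 min. Diclofenac reference; mean ± SEM, n = 6, vs vehicle control.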

Pseudomonas aeruginosa [4] = assay: Antibacterial activity against Pseudomonas aeruginosa ATTC 27853 after 16 to 18 hrs by serial dilution method; format: functional; procedure, shortened: as §1
Mus musculus [5] = assay: Analgesic activity Wistar albino mouse assessed as tail withdrawal latency time at 100 mg/kg, po administered by intragastric tube after 120 mins (reference value: 1.363 +/- 0.1297 sec); format: functional
Talaromyces marneffei [6] = assay: Antifungal activity against recultured Penicillium marneffei at MIC after 3 to 4 days; format: functional
[7] = system: Radical scavenging activity; assay: Antioxidant activity of the compound assessed as DPPH radical scavenging activity at 400 ug/ml after 20 mins; format: functional
Procedure, shortened: (§3)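 Compound dissolved in methylene dichloride at the stated concentration, mixed with 4 mL 0.1 mM methanolic DPPH, held 20 min at ambient temperature; absorbance read at 517 nm. Scavenging % = (A_DPPH − A_test)/A_DPPH × 100. Triplicate; ascorbic acid positive control.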

Aspergillus fumigatus [8] = assay: Antifungal activity against Aspergillus fumigatus NCIM 902 at MIC after 3 to 4 days; format: functional
Staphylococcus aureus [9] = assay: Antibacterial activity against Staphylococcus aureus ATTC 25923 after 16 to 18 hrs by serial dilution method; format: functional; procedure, shortened: as §1
Aspergillus fumigatus [10] = assay: Antifungal activity against Aspergillus fumigatus NCIM 902 by serial plate dilution method; format: functional
Talaromyces marneffei [11] = assay: Antifungal activity against recultured Penicillium marneffei by serial plate dilution method; format: functional
[12] = system: Trichophyton mentagrophytes; assay: Antifungal activity against recultured Trichophyton mentagrophytes by serial plate dilution method; format: functional
Pseudomonas aeruginosa [13] = assay: Antibacterial activity against Pseudomonas aeruginosa ATTC 27853 at MIC after 3 to 4 days by disc diffusion method; format: functional; procedure, shortened: as §2
Klebsiella pneumoniae [14] = assay: Antibacterial activity against recultured Klebsiella pneumoniae at MIC after 3 to 4 days by disc diffusion method; format: functional; procedure, shortened: as §2
Aspergillus flavus [15] = assay: Antifungal activity against Aspergillus flavus NCIM 524 by serial plate dilution method; format: functional
[16] = system: Radical scavenging activity; assay: Antioxidant activity of the compound assessed as DPPH radical scavenging activity at 800 ug/ml after 20 mins; format: functional; procedure, shortened: as §3
[17] = system: Radical scavenging activity; assay: Antioxidant activity of the compound assessed as DPPH radical scavenging activity at 200 ug/ml after 20 mins; format: functional; procedure, shortened: as §3
Escherichia coli [18] = assay: Antibacterial activity against Escherichia coli ATTC 25922 after 16 to 18 hrs by serial dilution method; format: functional; procedure, shortened: as §1
Mus musculus [19] = assay: Analgesic activity Wistar albino mouse assessed as tail withdrawal latency time at 100 mg/kg, po administered by intragastric tube after 60 mins (reference value: 1.363 +/- 0.1297 sec); format: functional
Aspergillus flavus [20] = assay: Antifungal activity against Aspergillus flavus NCIM 524 at MIC after 3 to 4 days; format: functional
Staphylococcus aureus [21] = assay: Antibacterial activity against Staphylococcus aureus ATTC 25923 at MIC after 3 to 4 days by disc diffusion method; format: functional; procedure, shortened: as §2
[22] = system: Trichophyton mentagrophytes; assay: Antifungal activity against recultured Trichophyton mentagrophytes at MIC after 3 to 4 days; format: functional

| Compound | MIC (Klebsiella pneumoniae [1]) [µM] | Time (Mus musculus [2]) [s] | diameter of the inhibition zone (DIZ) (Escherichia coli [3]) [mm] | Activity (Rattus norvegicus) | MIC (Pseudomonas aeruginosa [4]) [µM] | Time (Mus musculus [5]) [s] | diameter of the inhibition zone (DIZ) (Talaromyces marneffei [6]) [mm] | diameter of the inhibition zone (DIZ) (Aspergillus fumigatus [8]) [mm] | MIC (Staphylococcus aureus [9]) [µM] | MIC (Aspergillus fumigatus [10]) [µM] | MIC (Talaromyces marneffei [11]) [µM] | MIC [12] [µM] | diameter of the inhibition zone (DIZ) (Pseudomonas aeruginosa [13]) [mm] | diameter of the inhibition zone (DIZ) (Klebsiella pneumoniae [14]) [mm] | MIC (Aspergillus flavus [15]) [µM] | MIC (Escherichia coli [18]) [µM] | Time (Mus musculus [19]) [s] | diameter of the inhibition zone (DIZ) (Aspergillus flavus [20]) [mm] | diameter of the inhibition zone (DIZ) (Staphylococcus aureus [21]) [mm] | diameter of the inhibition zone (DIZ) [22] [mm] | also measured |
| --- | --- | --- | --- | --- | --- | --- | --- | --- | --- | --- | --- | --- | --- | --- | --- | --- | --- | --- | --- | --- | --- |
| COc1ccc(Br)c(-c2nnc3sc(-c4ccc([N+](=O)[O-])cc4)nn23)c1 | 28.9 (≈ 12.5 µg/mL) | 2.663 | 11 | Active | 28.9 (≈ 12.5 µg/mL) | 3.263 | 16 | 16 | 28.9 (≈ 12.5 µg/mL) | 14.5 (≈ 6.25 µg/mL) | 14.5 (≈ 6.25 µg/mL) | 14.5 (≈ 6.25 µg/mL) | 11 | 11 | 14.5 (≈ 6.25 µg/mL) | 28.9 (≈ 12.5 µg/mL) | 3.375 | 16 | 11 | 16 | inhibition [7]: 68.1%; inhibition [16]: 71.9%; inhibition [17]: 62.9% |
| O=C1O[C@H]([C@@H](O)CO)C(O)=C1O |  |  |  |  |  |  |  |  |  |  |  |  |  |  |  |  |  |  |  |  | inhibition [7]: 95%; inhibition [16]: 96%; inhibition [17]: 87.6% |
| COc1ccc(Br)c(-c2nnc3sc(-c4cc([N+](=O)[O-])cc([N+](=O)[O-])c4)nn23)c1 | 13.1 (≈ 6.25 µg/mL) | 2.425 | 16 | Active | 26.2 (≈ 12.5 µg/mL) | 3.563 | 11 | 16 | 13.1 (≈ 6.25 µg/mL) | 13.1 (≈ 6.25 µg/mL) | 26.2 (≈ 12.5 µg/mL) | 13.1 (≈ 6.25 µg/mL) | 11 | 16 | 13.1 (≈ 6.25 µg/mL) | 13.1 (≈ 6.25 µg/mL) | 3.675 | 16 | 16 | 16 | inhibition [7]: 68.4%; inhibition [16]: 78%; inhibition [17]: 58.5% |
| COc1ccc(Br)c(-c2nnc3n2NC(c2ccccc2Cl)S3)c1 (configuration not stated) | 29.5 (≈ 12.5 µg/mL) | 2.938 | 11 | Active | 29.5 (≈ 12.5 µg/mL) | 3.25 | 11 | 16 | 14.8 (≈ 6.25 µg/mL) | 14.8 (≈ 6.25 µg/mL) | 29.5 (≈ 12.5 µg/mL) | 29.5 (≈ 12.5 µg/mL) | 11 | 11 | 14.8 (≈ 6.25 µg/mL) | 29.5 (≈ 12.5 µg/mL) | 3.6 | 16 | 16 | 11 | inhibition [7]: 51.8%; inhibition [16]: 62.7%; inhibition [17]: 48% |
| COc1ccc(Br)c(-c2nnc3n2NC(c2ccccc2OC)S3)c1 (configuration not stated) | 29.8 (≈ 12.5 µg/mL) | 2.501 | 16 | Active | 29.8 (≈ 12.5 µg/mL) | 2.652 | 11 | 16 | 29.8 (≈ 12.5 µg/mL) | 14.9 (≈ 6.25 µg/mL) | 29.9 (≈ 12.5 µg/mL) | 14.9 (≈ 6.25 µg/mL) | 11 | 11 | 14.9 (≈ 6.25 µg/mL) | 14.9 (≈ 6.25 µg/mL) | 2.387 | 16 | 11 | 16 |  |
| COc1ccc(-c2nn3c(-c4cc(OC)ccc4Br)nnc3s2)cc1 | 15 (≈ 6.25 µg/mL) | 2.44 | 16 | Active | 15 (≈ 6.25 µg/mL) | 2.674 | 11 | 16 | 15 (≈ 6.25 µg/mL) | 15 (≈ 6.25 µg/mL) | 29.9 (≈ 12.5 µg/mL) | 15 (≈ 6.25 µg/mL) | 16 | 16 | 29.9 (≈ 12.5 µg/mL) | 15 (≈ 6.25 µg/mL) | 2.379 | 11 | 16 | 16 |  |
| COc1ccc(Br)c(-c2nnc3sc(-c4ccc(C)cc4O)nn23)c1 | 15 (≈ 6.25 µg/mL) | 3.121 | 16 | Active | 15 (≈ 6.25 µg/mL) | 3.321 | 11 | 16 | 29.9 (≈ 12.5 µg/mL) | 15 (≈ 6.25 µg/mL) | 29.9 (≈ 12.5 µg/mL) | 15 (≈ 6.25 µg/mL) | 16 | 16 | 15 (≈ 6.25 µg/mL) | 15 (≈ 6.25 µg/mL) | 2.388 | 16 | 11 | 16 |  |
| COc1ccc(Br)c(-c2nnc3n2NC(c2ccc(C)cc2)S3)c1 (configuration not stated) | 15.5 (≈ 6.25 µg/mL) | 2.438 | 16 | Active | 15.5 (≈ 6.25 µg/mL) | 2.643 | 11 | 16 | 31 (≈ 12.5 µg/mL) | 15.5 (≈ 6.25 µg/mL) | 31 (≈ 12.5 µg/mL) | 31 (≈ 12.5 µg/mL) | 16 | 16 | 15.5 (≈ 6.25 µg/mL) | 15.5 (≈ 6.25 µg/mL) | 2.403 | 16 | 11 | 11 |  |
